HTRA1 inh: HTRA1 serine protease inhibitors, primary screen, biochemical, fluorescence polarization, HTS. recombinant HTRA1, FP-rhodamine activity-based probe. inhibition, % at 5.96 µM. hit rate 0.5% among 340,000. AID 504803, 2011; in the data active = inhibition above about 36%;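 also: 0% = enzyme with DMSO and 100% = wells lacking enzyme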
Target sequence (Q92743 whole entry, looked up): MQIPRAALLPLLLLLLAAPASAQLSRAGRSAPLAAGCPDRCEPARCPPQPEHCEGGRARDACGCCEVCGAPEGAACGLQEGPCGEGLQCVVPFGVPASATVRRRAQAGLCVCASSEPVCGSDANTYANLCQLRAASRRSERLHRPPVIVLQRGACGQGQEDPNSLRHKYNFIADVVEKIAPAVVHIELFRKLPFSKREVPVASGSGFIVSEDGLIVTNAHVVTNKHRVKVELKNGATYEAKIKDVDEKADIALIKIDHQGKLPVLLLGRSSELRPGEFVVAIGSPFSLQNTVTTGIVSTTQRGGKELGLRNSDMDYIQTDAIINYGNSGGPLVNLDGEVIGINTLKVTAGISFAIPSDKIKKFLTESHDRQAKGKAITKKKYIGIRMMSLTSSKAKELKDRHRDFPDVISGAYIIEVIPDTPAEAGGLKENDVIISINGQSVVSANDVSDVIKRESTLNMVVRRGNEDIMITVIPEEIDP
ABHD4 inh: ABHD4 inhibitors, primary screen, biochemical, fluorescence polarization, mouse. (Lyso)-N-acylphosphatidylethanolamine lipase (Mus musculus), Q8VD66. purified mABHD4, FP-Rh probe fluorescence polarization. inhibition, % at 8.92 µM. hit rate 0.54% among 370,000;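 active = inhibition exceeding the mean over every tested compound plus 3 SD, cut at about 30% in these data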;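 also: 0% = plate median of compound wells and 100% = S159A mutant with DMSO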
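Assay system: mABHD4 protein; medium: HEPES pH 7.0, NaCl, Pluronic buffer; dosing: 8.92 µM, single dose; schedule: 45 min + 60 min at 25 °C; signal: FP readout, ex 525 nm / em 598 nm; read-out: normalized percent inhibition of probe labeling; repeats: single replicate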
DDE Tn7 FP inh: inhibitors of Tn7 peptide binding to fibrin DD(E), primary screen, biochemical, fluorescence polarization, human fibrin, Tn7 probe | AID 720508, 2013 | hit rate 0.13% among 370,000 | FP displacement of FITC-Tn7 peptide from fibrin DD(E); 0% = median of compound wells per plate | inhibition, % at 8.3 µM;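 active = inhibition above the mean of compounds falling within the control limits plus 3 SD of them, cut at about 14% in these data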;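 also: 0% = plate median of compound wells and 100% = 10 µM Aha-Tn7 peptide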
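Test system: human clot-derived fibrin DD(E) complex / Quantity: 2 µM final DD(E) protein / Incubation: 10 min plus 3 h, room temperature / Measured by: fluorescence polarization / Benchmarks: high control of 10 µM Aha-Tn7 peptide / Replicates: singlicate testing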
DDE Tn6 FP inh: inhibitors of Tn6 peptide binding to fibrin DD(E), primary screen, biochemical, fluorescence polarization, human fibrin, Tn6 probe; AID 720509, 2013; inhibition, % at 8.3 µM; Fibrin DD(E) TRITC-Tn6 fluorescence polarization displacement; hit rate 0.21% among 370,000; Fibrinogen beta chain (Homo sapiens), P02675;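 active = inhibition above a per-campaign cutoff: mean of compounds within control limits plus 3 SD, cut at about 15% in these data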;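 also: 0% = median of all compound wells on the plate and 100% = blocking peptide control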
TCR-CD3 inh: inhibitors of human TCR-CD3 interaction, primary screen, biochemical, fluorescence, TAMRA-labeled TCR probe; T-cell receptor (TCR); inhibition, % at 9.4 µM; hit rate 0.37% among 360,000; in the data active = inhibition above about 19%;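 also: recombinant mutant TCR 2C K166C tagged with TAMRA read by polarization; 0% = receptor in buffer alone and 100% = receptor with positive control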
ABHD4 confirm: ABHD4 inhibitors, retest, confirmation, biochemical, fluorescence polarization, mouse; shares compounds with ABHD4 inh; purified mABHD4, FP-Rh probe fluorescence polarization; inhibition, % at 8.92 µM; hit rate 55% among 1,800;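 active = mean inhibition across replicates above the hit cutoff set in the primary screen, cut at about 30% in these data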;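 also: 0% = wild-type ABHD4 with DMSO and 100% = catalytically dead S159A mutant with DMSO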
Starred values were filed as active, the others as inactive; · = no result shown; ! = a repeat was not active. Most compounds without a hit are left out; they make up all but 1.3% or so of the library.

SMILES | HTRA1 inh | ABHD4 inh | DDE Tn7 FP inh | DDE Tn6 FP inh | TCR-CD3 inh | ABHD4 confirm
COc1ccccc1Nc1nn2c(=O)c3ccc(C(=O)N4CCCC(C)C4)cc3nc2s1 (stereo unspecified) | -80 | -2 | 2 | -14 | 7 | ·
COc1ccc(CNC(=O)CCSc2ccc(F)cc2)cc1OC | 4 | 2 | -5 | -1 | 6 | ·
O=C(CSC1=NNC(c2ccccn2)S1)Nc1ccccc1 (stereo unspecified) | 9 | 53* | -9 | 4 | -5 | -16
COC(=O)c1ccc(CC(=O)c2ccc(O)cc2O)o1 | 1 | · | · | · | · | ·
Cc1cc(C)cc(Nc2ccc(C(=O)O)cc2[N+](=O)[O-])c1 | -1 | 32* | -5 | -3 | -1 | 54*
Nc1cc(N)cc(C(=O)c2ccccc2)c1 | · | 44* | -1 | 0 | -2 | 12
Cc1ccc(N2NC(=O)/C(=C/c3ccc(-c4ccc(Cl)c(C(=O)O)c4)o3)C2=O)cc1C | 8 | 12 | 1 | -2 | -7 | ·
COc1cc(CNc2ccc3[nH]c(=O)[nH]c3c2)cc(Cl)c1OCC(=O)NC(C)(C)C | 13 | 40* | -2 | 9 | 6 | 36*
Cn1cc(CN2CCC(C(O)c3cccs3)CC2)c(-c2ccccc2F)n1 (stereo unspecified) | 5 | 48* | 5 | -6 | -9 | 2
CSc1ccc(C(=O)N2CCC(CCC(=O)NC3CC3)CC2)cc1 | 8 | 4 | -1 | 1 | 5 | ·
COc1cc(C(=O)Nc2cc(S(=O)(=O)N3CCOCC3)ccc2N2CCOCC2)ccc1OC(F)F | 2 | -3 | -1 | 4 | 0 | ·
NS(=O)(=O)c1cccc2c1c([N+](=O)[O-])cc1nc(O)c(O)nc12 | 2 | 31* | 0 | 4 | 8 | 11
COc1cc(/C=C2/NC(=O)N(c3cccc(Cl)c3)C2=O)ccc1O | -3 | -1 | 0 | -4 | -4 | ·
O=C(CN(C(=O)CNS(=O)(=O)c1ccc(F)cc1)c1ccccc1)NCc1ccco1 | 2 | 4 | -7 | -3 | 2 | ·
Cc1ccc2c(c1)C1C=CCC1C(C(=O)NCCCN1CCOCC1)N2 (stereo unspecified) | 13 | 9 | 9 | -2 | 0 | ·
Nc1ccc(OCc2ccccc2)cc1[N+](=O)[O-] | 1 | 6 | 2 | -8 | 4 | ·
COc1cccc(/C=N/Nc2nccnc2Cl)c1O | 1 | 30* | 9 | 2 | 1 | 41*
Cc1ccc(S(=O)(=O)CCC(=O)OCc2cc(=O)oc3cc(C)ccc23)cc1 | -9 | 1 | 0 | -2 | -6 | ·
Cc1cc([N+](=O)[O-])cc2c1NC(c1ccccn1)C1CC=CC21 (stereo unspecified) | 11 | 18 | -3 | 7 | 3 | ·
CCNC(=S)NC1CC2CCCC(C1)N2CCc1ccccc1 (stereo unspecified) | -2 | 4 | -2 | -7 | 5 | ·
Cc1c(/C=N/Nc2nc3ccccc3[nH]2)c2ccccc2n1C | 34 | 41* | 2 | -14 | -8 | 70*
COc1cc(/C=C2\SC(=O)N(c3cccc(Cl)c3)C2=O)cc([N+](=O)[O-])c1O | 13 | 37* | 2 | 3 | 7 | 41*
O=C(COC(=O)c1cc(S(=O)(=O)N2CCCC2)ccc1O)Nc1ccc(S(=O)(=O)N2CCOCC2)cc1 | 3 | 1 | -3 | 6 | 3 | ·
CCCCCOc1ccc(Br)cc1CSC(=N)N | -17 | 40* | -1 | 2 | 3 | 49*
Cc1ccc(C(=O)NNC2=Nc3cccc4cccc2c34)cc1 | 11 | 30* | -8 | -3 | -4 | 23
SMILES | HTRA1 inh | ABHD4 inh | DDE Tn7 FP inh | DDE Tn6 FP inh | TCR-CD3 inh | ABHD4 confirm
CC1(C)Cc2c(c(-c3ccco3)[nH]c(=O)c2C#N)CS1 | 8 | 30* | -8 | 9 | 15 | 5
Clc1cccc(-c2ccc(-c3nc4ccccn4c3NCc3ccccc3)cc2)c1 | -13 | 37* | 2 | 4 | 0 | 33*
C/C(=N/Nc1ccnc2cc(Cl)ccc12)c1ccc(N)cc1 | 12 | 30* | -7 | -9 | -1 | 33*
Cc1ccc(NC(=S)NNc2ccc([N+](=O)[O-])cc2S(=O)(=O)Nc2ccccc2C(=O)O)cc1C | 15 | 46* | -2 | 4 | 6 | 85*
COc1ccc(C2c3[nH]c4ccccc4c3C[C@H]3C(=O)N(c4ccccc4C(=O)NCCN4CCOCC4)C(=O)N23)cc1 (stereo partly specified) | -15 | 9 | 0 | 7 | 5 | ·
O=C(CC1C(=O)N(c2ccc(Cl)cc2)C(=S)N1CCc1ccncc1)Nc1ccc(F)cc1 (stereo unspecified) | -44 | -19 | 3 | 7 | -6 | ·
CCC(C)Sc1cc(-c2nc3cc(C)ccn3c2NC2CCCCC2)ccc1OC (stereo unspecified) | 0 | 31* | -8 | -6 | -1 | 67*
O=C(NCc1ccccc1)C1Nc2ccc(OC(F)(F)F)cc2C2C=CCC12 (stereo unspecified) | 17 | 12 | 3 | 5 | -3 | ·
CCCOc1ccccc1-n1sc2c(c1=S)-c1cc(OC)cc3c1N(C(=O)C3=O)C2(C)C | 18 | 35* | 5 | 1 | 5 | 60*
O=C(Nc1ccc2oc(-c3ccccc3)nc2c1)c1ccc2c(c1)OCCO2 | -41 | -33 | -3 | -12 | -7 | ·
Oc1cccc(/C=N/Nc2ncnc3c2ncn3Cc2ccccc2)c1 | 1 | 6 | 3 | -7 | -8 | ·
Cc1cc(-c2nc3cccnc3s2)ccc1NS(=O)(=O)c1cccs1 | -13 | 46* | 3 | -2 | -1 | -2
Cn1ccc2c(/C=C/c3ccc(F)cc3)cc3c(c21)C1CCC3C1 (stereo unspecified) | · | 45* | 6 | 1 | -1 | 38*
CCCCCCCOC(=O)C[N+](C)(C)CCOC1CC2CCC1(C)C2(C)C (stereo unspecified) | 14 | 38* | -3 | 2 | 4 | 50*
Cc1ccc(S(=O)(=O)N2CCC(C(=O)NCCN3CCOCC3)CC2)cc1C | 3 | -2 | 2 | -4 | -3 | ·
CC1(C)CC(=O)C2=C(C1)OC(N)=C(C#N)C2c1cc2c(cc1[N+](=O)[O-])OCO2 (stereo unspecified) | 8 | 34* | 7 | 1 | 4 | 2
Cc1cc(N/N=C/c2cccc(F)c2)nc(NCc2ccccc2)n1 | -25 | 39* | -6 | -2 | 10 | 39*
OCC#CCSc1nnc(-c2ccccc2Br)o1 | 4 | -2 | 0 | 2 | 4 | ·
Cn1cccc1/C=C1\SC(=S)N(NC(=O)c2ccccc2O)C1=O | 3 | 2 | -7 | 3 | 0 | ·
COC(=O)C1=C(O)/C(=C\c2ccc(CNS(=O)(=O)c3ccc(Cl)cc3)o2)N=C1C | 34 | 29 | -1 | -1 | 14 | ·
